According to publication PMC2939154 (Nature, 2010):
Substitutions are numbered along the chain they refer to. Entries after “also recorded” stand apart in the source; their conditions may differ. Ends that are not written are not given here.

Key:
NRMT [1] = biological target: T1, NRMT (Homo sapiens, UniProt Q9BV86); test: isothermal titration calorimetry; format: binding; details: ITC, 25OC, methyltransferase buffer pH 8.0
T1 sequence (Q9BV86 1-223): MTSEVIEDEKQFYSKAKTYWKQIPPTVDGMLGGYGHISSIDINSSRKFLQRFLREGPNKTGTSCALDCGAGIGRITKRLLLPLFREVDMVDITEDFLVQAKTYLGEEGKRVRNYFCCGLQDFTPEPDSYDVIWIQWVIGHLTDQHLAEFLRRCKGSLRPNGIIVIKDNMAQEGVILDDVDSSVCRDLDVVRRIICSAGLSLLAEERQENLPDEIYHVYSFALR
Outline: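 Isothermal titration calorimetry of NRMT binding to peptide ligands: the wild-type RCC1 N-terminal peptide and a mutant peptide with Gln in place of Lys4. This tests whether Lys4 is needed for substrate binding. The readout is binding affinity.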

[2] = biological target: N-terminal RCC1 methyltransferase (NRMT) (not stated (human or mouse cDNA cloned)) (UniProt Q9BV86); test: ITC
[3] = test system: N-terminally methylated proteins; details: mouse spleen and cardiac lysates, anti-me3-SPK immunoprecipitation
NRMT [4] = biological target: T1, NRMT; test: in vitro methylation assay of protein substrates by NRMT, immunoblot; format: biochemical; details: 50mM Tris, 50mM K Acetate, pH 8.0, 100 µM SAM, 1 h at 30°C
[5] = test system: RCC1 methylation in 293LT cells; test: NRMT lentiviral knockdown and rescue in 293LT cells, immunoblot; format: cell-based; details: murine NRMT, not targeted by human shRNA
SPK-RCC1 = format: biochemical, human; details: in vitro methylation of SPK-RCC1

In the case of H-SPKRIAKRRSPP, the “ΔH (exothermic binding)” value (NRMT [1]) is reported as -41 kJ/mol.

In the case of “wild-type 12-residue RCC1 N-terminal peptide”, the Kd [2] is reported as 70 µM and the dH [2] is reported as -41 kJ/mol.

With “myosin light chain 3: mouse protein identified in anti-me3-SPK immunoprecipitates” the “N-terminal methylation identified by MS” value [3] was “N-terminally methylated”.

B1: FLAG-NRMT: N-terminally FLAG-tagged NRMT (protein, UniProt Q9BV86 1-223, looked up)
N-terminal Xaa-Pro-Lys …: T1 sequence (Q9BV86 1-223)
modifications: N-terminal FLAG tag
In the case of B1, the “in vitro methylation (enzyme FLAG-NRMT or His6-NRMT; substrate protein)” value (“in vitro methylation” for short) (NRMT [4]) is reported as “methylates RCC1-His6”.

B2: murine NRMT-FLAG: murine NRMT-FLAG, not targeted by the human shRNA (protein, UniProt Q8R2U4 1-223, looked up)
N-terminal Xaa-Pro-Lys …: MTSEVIEDEKQFYSKAKTYWKQIPPTVDGMLGGYGHISNIDLNSSRKFLQRFLREGPNKTGTSCALDCGAGIGRITKRLLLPLFRVVDMVDVTEDFLAKAKTYLGEEGKRVRNYFCCGLQDFSPEPGSYDVIWIQWVIGHLTDQHLAEFLRRCKRGLRPNGIIVIKDNMAQEGVILDDVDSSVCRDLEVVRRIIRTAGLSLLAEERQENLPDEIYHVYSFALR
modifications: FLAG tag
In the case of B2, the “RCC1 methylation levels, rescue in NRMT knockdown cells” value [5] is reported as “rescues RCC1 methylation levels; also recorded: RCC1 methylation was rescued”.

B3: NRMT(Lys169): NRMT mutant at Asn169 (protein)
chain: TSEVIEDEKQFYSKAKTYWKQIPPTVDGMLGGYGHISSIDINSSRKFLQRFLREGPNKTGTSCALDCGAGIGRITKRLLLPLFREVDMVDITEDFLVQAKTYLGEEGKRVRNYFCCGLQDFTPEPDSYDVIWIQWVIGHLTDQHLAEFLRRCKGSLRPNGIIVIKDKMAQEGVILDDVDSSVCRDLDVVRRIICSAGLSLLAEERQENLPDEIYHVYSFALR
With B3 the “methylation activity of NRMT mutant” value (SPK-RCC1) was “no activity”.

B4: myosin light chain 2: mouse protein identified in anti-me3-SPK immunoprecipitates (protein, UniProt P51667 2-166, looked up)
Myosin regulatory light chain …: APKKAKKRIEGGSSNVFSMFEQTQIQEFKEAFTIMDQNRDGFIDKNDLRDTFAALGRVNVKNEEIDEMIKEAPGPINFTVFLTMFGEKLKGADPEETILNAFKVFDPEGKGSLKADYVREMLTTQAERFSKEEIDQMFAAFPPDVTGNLDYKNLVHIITHGEEKD
With B4 the “N-terminal methylation identified by MS” value [3] was “N-terminally methylated”.

B5: RCC1: regulator of chromosome condensation 1, Ran guanine nucleotide-exchange factor (protein, UniProt P18754 2-421, looked up)
Regulator of chromosome …: SPKRIAKRRSPPADAIPKSKKVKVSHRSHSTEPGLVLTLGQGDVGQLGLGENVMERKKPALVSIPEDVVQAEAGGMHTVCLSKSGQVYSFGCNDEGALGRDTSVEGSEMVPGKVELQEKVVQVSAGDSHTAALTDDGRVFLWGSFRDNNGVIGLLEPMKKSMVPVQVQLDVPVVKVASGNDHLVMLTADGDLYTLGCGEQGQLGRVPELFANRGGRQGLERLLVPKCVMLKSRGSRGHVRFQDAFCGAYFTFAISHEGHVYGFGLSNYHQLGTPGTESCFIPQNLTSFKNSTKSWVGFSGGQHHTVCMDSEGKAYSLGRAEYGRLGLGEGAEEKSIPTLISRLPAVSSVACGASVGYAVTKDGRVFAWGMGTNYQLGTGQDEDAWSPVEMMGKQLENRVVLSVSSGGQHTVLLVKDKEQS
B5 was tested, and the “N-terminal methylation identified by MS” value [3] was “N-terminally methylated”.

B6: PPK-RCC1-His6: RCC1 possessing a Pro2 residue, His6 tagged (protein, UniProt P18754 2-421, looked up, variant S2P)
Regulator of chromosome …: B5 Regulator of chromosome … with S1P
modifications: His6 tag
With B6 the “in vitro methylation” value (NRMT [4]) was “dimethylates”.

B7: kelch-like protein 31: mouse protein identified in anti-me3-SPK immunoprecipitates (protein, UniProt Q8BWA5 2-634, looked up)
Kelch-like protein 31: APKKKTIKKNKAEINEMTIIVEDSPLSKLNALNGLLEGSNSLSCVSSELTDTSYGPNLLEGLSKMRQESFLCDLVIGTKTKSFDVHKSVMASCSEYFYNILKNDPSTKRVDLNDIAPLGLATVIAYAYTGKLTLSLYTIGSIISAAVYLQIHTLVKMCSDFLIREISVENCMYVVNIAETYSLKNAKATAQKFIRDNFIEFAESEQFMKLTFEQINELLVDDDLQLPSELVAFQIAMKWLEFDQKRVKHAADLLSNIRFGTISAQDLVNYVQTVPRMMQDADCHKLLVDAMNYHLLPYHQNTLQSRRTRIRGGCRVLITVGGRPGLTEKSLSRDILYRDPENGWSKLTEMPAKSFNQCVAVMDGFLYVAGGEDQNDARNQAKHAVSNFCRYDPRFNTWIHLGSMNQKRTHFSLSVFNGLLYAVGGRNSEGSLASLECYVPSTNQWQPKAPLEVARCCHASAVADGRVIVTGGYIGSAYSRSVCAYDPALDAWQELPQLSTPRGWHCAVALGDRLYVMGGSQLGPRGERVDVLTVESFSPAARQWSFVAPLPVGVSTAGVSALHGRAYLLGGWNEGDKKYKKCIQCFNPELNEWTEDDELPEATVGVSCCTLAMPNSVSRESRASSVSSVPVSI
For B7, the “N-terminal methylation identified by MS” value [3] was “N-terminally methylated”.

B8: RCC1-His6: recombinant RCC1 with C-terminal His6 tag (protein)
chain: MSPKRIAKRRSPPADAIPKSKKVKVSHRSHSTEPGLVLTLGQGDVGQLGLGENVMERKKPALVSIPEDVVQAEAGGMHTVCLSKSGQVYSFGCNDEGALGRDTSVEGSEMVPGKVELQEKVVQVSAGDSHTAALTDDGRVFLWGSFRDNNGVIGLLEPMKKSMVPVQVQLDVPVVKVASGNDHLVMLTADGDLYTLGCGEQGQLGRVPELFANRGGRQGLERLLVPKCVMLKSRGSRGHVRFQDAFCGAYFTFAISHEGHVYGFGLSNYHQLGTPGTESCFIPQNLTSFKNSTKSWVGFSGGQHHTVCMDSEGKAYSLGRAEYGRLGLGEGAEEKSIPTLISRLPAVSSVACGASVGYAVTKDGRVFAWGMGTNYQLGTGQDEDAWSPVEMMGKQLENRVVLSVSSGGQHTVLLVKDKEQS
modifications: left off: His6, C-terminal, state not stated
With B8 the “in vitro methylation” value (NRMT [4]) was “di-and trimethylates”.

B9: RB: tumor suppressor protein RB; endogenous, or N-terminus fused to GFP (Fig. 3g) (protein, UniProt P06400 2-928, looked up)
Retinoblastoma-associated …: PPKTPRKTAATAAAAAAEPPAPPPPPPPEEDPEQDSGPEDLPLVRLEFEETEEPDFTALCQKLKIPDHVRERAWLTWEKVSSVDGVLGGYIQKKKELWGICIFIAAVDLDEMSFTFTELQKNIEISVHKFFNLLKEIDTSTKVDNAMSRLLKKYDVLFALFSKLERTCELIYLTQPSSSISTEINSALVLKVSWITFLLAKGEVLQMEDDLVISFQLMLCVLDYFIKLSPPMLLKEPYKTAVIPINGSPRTPRRGQNRSARIAKQLENDTRIIEVLCKEHECNIDEVKNVYFKNFIPFMNSLGLVTSNGLPEVENLSKRYEEIYLKNKDLDARLFLDHDKTLQTDSIDSFETQRTPRKSNLDEEVNVIPPHTPVRTVMNTIQQLMMILNSASDQPSENLISYFNNCTVNPKESILKRVKDIGYIFKEKFAKAVGQGCVEIGSQRYKLGVRLYYRVMESMLKSEEERLSIQNFSKLLNDNIFHMSLLACALEVVMATYSRSTSQNLDSGTDLSFPWILNVLNLKAFDFYKVIESFIKAEGNLTREMIKHLERCEHRIMESLAWLSDSPLFDLIKQSKDREGPTDHLESACPLNLPLQNNHTAADMYLSPVRSPKKKGSTTRVNSTANAETQATSAFQTQKPLKSTSLSLFYKKVYRLAYLRLNTLCERLLSEHPELEHIIWTLFQHTLQNEYELMRDRHLDQIMMCSMYGICKVKNIDLKFKIIVTAYKDLPHAVQETFKRVLIKEEEYDSIIVFYNSVFMQRLKTNILQYASTRPPTLSPIPHIPRSPYKFPSSPLRIPGGNIYISPLKSPYKISEGLPTPTKMTPRSRILVSIGESFGTSEKFQKINQMVCNSDRVLKRSAEGSNPPKPLKKLRFDIEGSDEADGSKHLPGESKFQQKLAEMTSTRTRMQKQKMNDSMDTSNKEEK
For B9, the “in vitro methylation” value (NRMT [4]) was “can methylate in vitro; also recorded: able to methylate”.
